Peptide text beside a SMILES is read from it. * marks the point of attachment. Cbz = O=C(OCc1ccccc1)*; CH2F = FC*
Experiments:
cleaved lamin A/C = assay: Western blotting for Lamin A/C in WM266–4 cells; assay type: cell-based, human; conditions: LY294002 10 μM, 2155–14 100 μM
How it was run: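 WM266–4 cells (1 × 10^6, E-MEM + 10% FBS, 6 cm plates) pre-treated after 24 h with caspase inhibitors for 3 h or autophagy inhibitors (LY294002 10 μM, hydroxychloroquine) for 1 h. Test compound given at various doses and times, with or without inhibitors; controls staurosporine 1 μM, rapamycin 10 μM + chloroquine 5 μM. Lysates blotted with polyclonal lamin A/C antibody (1:1000).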

LC3-II = assay: Western blotting for LC3 in WM266–4 cells; assay type: cell-based, human
How it was run: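 1 × 10^6 cells seeded (WM266–4 in E-MEM, M14 in RPMI-1640; + 10% FBS) in 6 cm plates. Test compound at various doses and times; controls rapamycin 10 μM + chloroquine 5 μM, staurosporine 1 μM. Lysates blotted with polyclonal LC3 A/B antibody (1:1000); bands normalised to β-actin, as fold of untreated; n=3.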

WM266–4 = assay: Cell viability assay; assay type: cell-based, human; conditions: for WM266–4 viability, inhibitor alone: 50 μM inhibitor, 72 h
sXBP1 = assay: ER stress assay; assay type: cell-based, human; conditions: 60 μM STF-83010 pre-treatment 3 h
How it was run: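 WM266–4 cells (0.2 × 10^6, E-MEM + 10% FBS, 24-well) pre-treated 24 h after seeding with 60 μM STF-83010 or vehicle for 3 h. RNA extracted with TRI reagent; amplified products run on 2% agarose with GelGreen and quantified. sXBP-1 expressed as % of total XBP-1 (sXBP-1 + XBP-1).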

metastatic melanoma = conditions: BRAF-mutant metastatic melanoma; cited from earlier work
PC-3 cells = conditions: read-out: IC50, apoptotic cell death of PC-3 cells; cited from earlier work
WM266–4 cells = assay: Annexin V flow cytometry assay; assay type: cell-based, human; conditions: 4 h, staurosporine 1 μM
How it was run: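 WM266–4 cells (1,000,000/flask, EMEM + 10% FBS + 1% pen/strep) adhered overnight. 24 h after plating, optional 2 h pre-treatment with Z-VAD-FMK 10 μM. Test compound 100 μM or staurosporine 1 μM (control) for 4, 24 and 48 h. Adherent plus floating cells pooled, Annexin V-FITC stained, and viable, necrotic, early and late apoptotic cells counted by flow cytometry.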

SKMEL2 = assay: Cell viability assay; assay type: cell-based; conditions: Homo sapiens, SK-MEL-2, 72 h, read-out: IC50, viability SKMEL2 (M)
How it was run: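 Cells plated in 384-well format. Test compound as a 10-point 1:3 dilution series prepared from 300 μM; dabrafenib as assay control. Incubated 72 h at 37 °C, 5% CO2. CellTiter-Glo added for 15 min at room temperature; luminescence read. Viability normalised to media-only (0%) and DMSO-treated cells (100%). S/B, CV and Z′ computed per plate.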

SKMEL28 = conditions: read-out: IC50, viability SKMEL28; V600E BRAF/R24C CDK4 primary; cited from earlier work
WM115 = assay: Cell viability assay; assay type: cell-based; conditions: Homo sapiens, WM-115, 72 h, read-out: IC50, viability WM115 (F)
M14 = assay: Cell viability assay; assay type: cell-based; conditions: Homo sapiens, M14, 72 h, read-out: IC50, viability M14 (M)

**Q.** Which results are given for O=c1cc(N2CCOCC2)oc2c(-c3ccccc3)cccc12 [LY294002]?
**A.** effect of pre-treatment on cleaved lamin A/C levels in cells treated with 2155–14 (cleaved lamin A/C): no effect; LC3-II levels, fold of untreated control (LC3-II; LY294002 10 μM alone): 20 fold; LC3-II levels, fold of untreated control (LC3-II; combination of LY294002 10 μM and 2155–14 100 μM): ~ 40 fold

**Q.** Which “WM266–4 viability 24 h after addition of 2155–14, inhibitor pre-incubation” value (WM266–4; caspase inhibitors 10 μM, calpain inhibitors 25 μM, 2155–14 100 μM) does the source give for CC(C)[C@H](NC(=O)OCc1ccccc1)C(=O)N[C@H](C=O)Cc1ccccc1 [MDL-28170] (Cbz-Val-Phe-aldehyde) here?
**A.** further decreased cell viability

**Q.** With O=S(=O)(N=Cc1c(O)ccc2ccccc12)c1cccs1 [STF-83010] as the compound, how does the “effect on sXBP1 formation by 2155–14” value (sXBP1) read?
**A.** inhibited

**Q.** For CC(C)(C)c1nc(-c2cccc(NS(=O)(=O)c3c(F)cccc3F)c2F)c(-c2ccnc(N)n2)s1 [dabrafenib], which “median progression-free survival (PFS)” value (metastatic melanoma) is on record?
**A.** 6.9 months

**Q.** Which IC50 (PC-3 cells) does the source give for O=c1c(O)c(-c2ccc(O)c(O)c2)oc2cc(O)cc(O)c12 [quercetin] here?
**A.** 100 µM

**Q.** Which apoptosis detection (WM266–4 cells) does the source give for CN[C@@H]1C[C@H]2O[C@@](C)([C@@H]1OC)n1c3ccccc3c3c4c(c5c6ccccc6n2c5c31)C(=O)NC4 [staurosporine] here?
**A.** apoptosis was detected

**Q.** With CCCS(=O)(=O)Nc1ccc(F)c(C(=O)c2c[nH]c3ncc(-c4ccc(Cl)cc4)cc23)c1F [vemurafenib] as the compound, how does the IC50 (SKMEL2) read?
**A.** 1.4e-06 ± 7e-07 M

**Q.** And the IC50 (SKMEL28)?
**A.** 4.6 µM

**Q.** And the “median progression-free survival (PFS)” value (metastatic melanoma)?
**A.** 6.9 months

**Q.** What about the IC50 (WM115) of the same compound?
**A.** 5 ± 0.9 µM

**Q.** What about the IC50 (WM266–4; Homo sapiens, WM 266-4, 72 h, read-out: IC50, viability WM266–4 (F)) of the same compound?
**A.** 3 ± 0.4 µM

**Q.** What about the IC50 (M14) of the same compound?
**A.** 1e-06 ± 2e-07 M

**Q.** Which “WM266–4 viability, inhibitor alone” value (WM266–4) does the source give for Cbz-Val-Ala-Asp-CH2F here?
**A.** completely inhibited cell viability

**Q.** Which “WM266–4 viability, inhibitor alone” value (WM266–4) does the source give for “Z-IETD-FMK: selective caspase 8 inhibitor” here?
**A.** completely inhibited cell viability

**Q.** And the “WM266–4 cells viable, 2155–14 in combination with inhibitor” value (WM266–4; 48 h, 2155–14 100 μM, caspase inhibitors 10 μM, calpain inhibitor 25 μM)?
**A.** 25%
